According to ChEMBL document CHEMBL1136006, “New PET imaging agent for the serotonin transporter: [(18)F]ACF (2-[(2-amino-4-chloro-5-fluorophenyl)thio]-N,N-dimethyl-benzenmethanamine)” (J Med Chem, 2002):

Legend:
[1] = system: Rattus norvegicus; assay: Ratio of effect of pretreatment with nisoxatine with a dose of 2 mg/kg (i.v.) on specific binding of [18F]ACF in rat brain remainder to that of cerebellum; type: ADME, organism-based; design: dose 2 mg/kg, route intravenous; details: in vivo, iv
Method in brief: (§1)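 Rats (three per point) pretreated iv with competing drug at 2 mg/kg or saline (control) 5 min before iv [18F]ACF (50 μCi). At 1 h post tracer, brain regions (cortex, striatum, hippocampus, cerebellum, hypothalamus, remainder) dissected, weighed, counted as % dose/g and expressed as ratio to cerebellum. Average ± SD; ANOVA with Dunnett's test vs saline controls, p < 0.05.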

[2] = system: Rattus norvegicus; assay: Effect of pretreatment with nisoxatine with a dose of 2 mg/kg (i.v.) on specific binding of [18F]ACF in rat brain hypothalamus; type: ADME, organism-based; design: dose 2 mg/kg, route intravenous; details: in vivo, iv
Method in brief: (§2)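 Rats pretreated iv with drug (2 mg/kg) or saline 5 min before iv [18F]ACF (50 μCi). Sacrificed 1 h after tracer. Brain regions were dissected, weighed and counted, and % dose/g was calculated against a diluted initial dose. Drug-treated rats were compared with saline controls by ANOVA/Dunnett's test (p<0.05). Three rats per point, average ± SD.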

[3] = species on record: Rattus norvegicus; assay: Ratio of regional brain distribution of [18F]ACF radiolabeled compound in rat cerebellum to that of cerebellum after 240 min; type: ADME, organism-based; details: in vivo, 4 h
Method in brief: (§3)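 Rats (three per group) under ether anesthesia got 30 μCi tracer in 0.2 mL saline into the femoral vein and were killed by cardiac excision at the stated time. Cortex, striatum, hippocampus, cerebellum, hypothalamus and the rest of brain were dissected, weighed and gamma counted. %dose/g was taken against counts of a diluted initial dose. Regional ratios are each region's %dose/g over cerebellum's. Mean ± SD.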

[4] = species on record: Rattus norvegicus; assay: Regional brain distribution of [18F]-ACF radiolabeled compound in rat cortex after 240 min; type: ADME, organism-based; details: in vivo, 4 h; method in brief: as §3
[5] = species on record: Rattus norvegicus; assay: Organ distribution of [18F]-ACF radiolabeled compound in rat skin after 60 min; type: ADME, organism-based; details: in vivo, 1 h
Method in brief: (§4)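 Under ether anesthesia, 30 μCi no-carrier-added tracer in 0.2 mL saline injected into the femoral vein. Rats killed by cardiac excision at the stated time. Organs were removed, weighed and counted; % dose/organ was calculated against counts of a 1% initial-dose standard. Three rats per time, average ± SD.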

[6] = species on record: Rattus norvegicus; assay: Regional brain distribution of [18F]ACF radiolabeled compound in rat cerebellum after 60 min; type: ADME, organism-based; details: in vivo, 1 h; method in brief: as §3
[7] = system: Rattus norvegicus; assay: Ratio of effect of pretreatment with methylphenidate with a dose of 2 mg/kg (i.v.) on specific binding of [18F]-ACF in rat brain remainder to that of cerebellum; type: ADME, organism-based; design: dose 2 mg/kg, route intravenous; details: in vivo, iv; method in brief: as §1
[8] = species on record: Rattus norvegicus; assay: Organ distribution of [18F]ACF radiolabeled compound in rat kidney after 120 min; type: ADME, organism-based; details: in vivo, 2 h
Method in brief: (§5)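 Rats, three per time point, under ether anesthesia; 30 μCi tracer in 0.2 mL saline injected into femoral vein. Sacrificed by cardiac excision under ether at 2, 30, 60, 120 or 240 min. Organs removed, weighed and counted; % dose/organ calculated against counts of 1% of initial dose counted at the same time. Average of three rats ± SD.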

[9] = species on record: Rattus norvegicus; assay: Organ distribution of [18F]-ACF radiolabeled compound in rat liver after 30 min; type: ADME, organism-based; details: in vivo, 0.5 h; method in brief: as §4
[10] = species on record: Rattus norvegicus; assay: Organ distribution of [18F]-ACF radiolabeled compound in rat muscle after 2 min; type: ADME, organism-based, Muscle tissue; details: in vivo; method in brief: as §4
[11] = system: Rattus norvegicus; assay: Effect of pretreatment with (+)-McN5652 with a dose of 2 mg/kg (i.v.) on specific binding of [18F]ACF in rat brain hippocampus; type: ADME, organism-based; design: dose 2 mg/kg, route intravenous; details: in vivo, iv; method in brief: as §2
[12] = system: Rattus norvegicus; assay: Effect of pretreatment with nisoxatine with a dose of 2 mg/kg (i.v.) on specific binding of [18F]ACF in rat brain remainder; type: ADME, organism-based; design: dose 2 mg/kg, route intravenous; details: in vivo, iv; method in brief: as §2
[13] = species on record: Rattus norvegicus; assay: Organ distribution of [18F]ACF radiolabeled compound in rat brain after 120 min; type: ADME, organism-based; details: in vivo, 2 h; method in brief: as §5

Ratio [1]: 2.17
Dose/g [2]: 0.55%
Ratio [3]: 1
Dose/g [4]: 0.03%
Dose/g [5]: 5.97 % dose/organ
Dose/g [6]: 0.15%
Ratio [7]: 2.23
Dose/g [8]: 0.78 % dose/organ
Dose/g [9]: 15.2 % dose/organ
Dose/g [10]: 14.3 % dose/organ
Dose/g [11]: 0.34%
Dose/g [12]: 0.41%
Dose/g [13]: 0.21 % dose/organ
SMILES: CN(C)Cc1ccccc1Sc1cc(F)c(Cl)cc1N
